In ChEMBL document CHEMBL1157474, “[11C]cyclopropyl-FLB 457: a PET radioligand for low densities of dopamine D2 receptors” (Bioorg Med Chem, 2008):
Blank lines part the entries; values can stand above or below the compound they belong to.

Key:
[1] = Ratio of drug uptake in cerebellum to thalamus in iv dosed cynomolgus monkey by PET; assay type: ADME, organism-based, Macaca fascicularis; settings: in vivo
Brain = experiment: Drug uptake in iv dosed cynomolgus monkey brain after 7.5 mins by PET; assay type: ADME, organism-based, Macaca fascicularis; settings: in vivo, 0.125 h
Outline: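 Ketamine/xylazine-anaesthetized cynomolgus monkeys given 56.2 ± 0.2 MBq [11C] tracer i.v. bolus over 5 sec into sural vein; 3D PET to 93 min. Whole-brain %ID = whole-brain ROI radioactivity concentration × ROI volume (~65 mL) / injected radioactivity × 100, plotted versus time; brain activity assumed unchanged radioligand.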

[2] = Lipophilicity, log D at pH 7.4 by shake flask method; assay type: physicochemical; settings: buffer
Outline: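 Shake-flask logD at pH 7.4: tracer in 1-octanol/phosphate buffer (pH 7.4), shaken 3 min; buffer replaced and repeated. Four octanol portions re-extracted with buffer (vortex 2 min, centrifuge 4 min at 2000 x g); both layers counted; D = octanol cpm/mL over buffer cpm/mL.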

[3] = Ratio of drug uptake in cerebellum to frontal cortex in iv dosed cynomolgus monkey by PET; assay type: ADME, organism-based, Macaca fascicularis; settings: in vivo
[4] = Ratio of drug uptake in cerebellum to pallidum in iv dosed cynomolgus monkey after 84 mins by PET; assay type: ADME, organism-based, Macaca fascicularis; settings: in vivo, 1.4 h
Outline: (§1)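 Baseline PET in ketamine/xylazine-anaesthetized cynomolgus monkeys after i.v. bolus of 56.2 ± 0.2 MBq tracer, scanned to 93 min. Regional radioactivity expressed as %SUV; region-to-cerebellum ratios taken at 84 min, cerebellum serving as reference region for free plus non-specific binding.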

[5] = Ratio of drug uptake in cerebellum to parietal cortex in iv dosed cynomolgus monkey by PET; assay type: ADME, organism-based, Macaca fascicularis; settings: in vivo
[6] = Ratio of drug uptake in cerebellum to caudate nucleus in iv dosed cynomolgus monkey after 84 mins by PET; assay type: ADME, organism-based, Macaca fascicularis; settings: in vivo, 1.4 h; outline: as §1
[7] = Ratio of drug uptake in cerebellum to temporal cortex in iv dosed cynomolgus monkey by PET; assay type: ADME, organism-based, Macaca fascicularis; settings: in vivo
[8] = Ratio of drug uptake in occipital cortex to cerebellum in iv dosed cynomolgus monkey by PET; settings: in vivo
[9] = Protein binding in cynomolgus monkey plasma at 10 MBq; assay type: ADME, cell-free, Macaca fascicularis; settings: read-out: PPB (converted)
Outline: (§2)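 Monkey plasma (baseline or after raclopride pretreatment) mixed with tracer (~10 MBq) for 10 min at room temperature, then ultrafiltered (YM-30 membrane) by centrifugation; filtrate counted versus incubate. Duplicates; corrected for membrane binding using 0.9% NaCl controls.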

[10] = Protein binding in cynomolgus monkey plasma at 10 MBq in presence of raclopride; assay type: ADME, cell-free, Macaca fascicularis; settings: read-out: PPB (converted); outline: as §2
[11] = Ratio of drug uptake in cerebellum to putamen in iv dosed cynomolgus monkey after 84 mins by PET; assay type: ADME, organism-based, Macaca fascicularis; settings: in vivo, 1.4 h; outline: as §1
[12] = Metabolic stability in cynomolgus monkey plasma after 45 mins; assay type: ADME, cell-free, Macaca fascicularis; settings: read-out: Stability
Outline: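 Monkey femoral vein blood drawn at 4, 15, 30, 45 min post-injection; plasma deproteinized with acetonitrile, centrifuged at 2000 x g, supernatant run on reverse-phase C18 radio-HPLC with acetonitrile/0.01 M phosphoric acid gradient, 6 mL/min; parent fraction versus polar metabolites; recovery checked by NaI well counting.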

D(2) dopamine receptor = D(2) dopamine receptor (Homo sapiens, UniProt P14416); experiment: Binding affinity to dopamine D2 receptor
Macaca fascicularis [13] = experiment: Binding affinity to dopamine D3 receptor in iv dosed cynomolgus monkey brain cerebellum pretreated with raclopride by PET; assay type: organism-based; settings: tested as the 11C-labelled form
Macaca fascicularis [14] = experiment: Binding affinity to dopamine D2 receptor in iv dosed cynomolgus monkey brain cerebellum pretreated with raclopride by PET; assay type: organism-based; settings: tested as the 11C-labelled form

Chain of D(2) dopamine receptor (P14416 whole entry): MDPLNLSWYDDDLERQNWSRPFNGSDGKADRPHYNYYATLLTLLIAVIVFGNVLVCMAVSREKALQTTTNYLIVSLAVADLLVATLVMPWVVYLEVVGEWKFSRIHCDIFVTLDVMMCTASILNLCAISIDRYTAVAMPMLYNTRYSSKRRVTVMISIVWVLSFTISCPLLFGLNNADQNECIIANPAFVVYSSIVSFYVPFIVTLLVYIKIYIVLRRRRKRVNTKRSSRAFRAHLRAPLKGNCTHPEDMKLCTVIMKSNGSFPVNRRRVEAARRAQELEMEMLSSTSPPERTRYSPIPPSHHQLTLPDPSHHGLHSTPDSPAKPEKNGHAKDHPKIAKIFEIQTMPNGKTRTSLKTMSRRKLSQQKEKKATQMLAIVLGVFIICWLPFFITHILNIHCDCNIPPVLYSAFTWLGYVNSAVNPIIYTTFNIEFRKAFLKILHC

Ratio [1]: 3.7 | Drug uptake (Brain): 4.4 %ID | logD [2]: 1.82 | Ratio [3]: 3.24 | Ratio [4]: 5.4 | Ratio [5]: 2.98 | Ratio [6]: 6.6 | Ratio [7]: 2.59 | Ratio [8]: 2.08 | fraction unbound at 10 MBq [9]: 0.68 | fraction unbound at 10 MBq [10]: 0.64 | Ratio [11]: 7.61 | remaining at 0.75 h [12]: 60%
SMILES: COc1cc(Br)cc(C(=O)NC[C@@H]2CCCN2CC2CC2)c1O[11CH3]

Ki (D(2) dopamine receptor): 3 pM
SMILES: CCN1CCC[C@H]1CNC(=O)c1cc(Br)cc(OC)c1OC

logD [2]: 1.33
SMILES: CCN1CCC[C@H]1CNC(=O)c1cc(Br)cc(OC)c1O[11CH3]

Activity (Macaca fascicularis [13]): 50% | Activity (Macaca fascicularis [14]): 50%
SMILES: COc1cc(Br)cc(C(=O)NC[C@@H]2CCCN2CC2CC2)c1OC
